The source made the active and inactive calls. No cut-off for these calls is given here.
Columns and labels:
U-937 [1] = experiment: Upregulation of Rad51 protein expression in p53 null human U937 cells assessed as ratio of Rad51 to beta-actin level at 2 uM after 24 hrs by Western blot analysis relative to control
MOLM-13 [2] = experiment: Induction of apoptosis in human MOLM13 cells harboring wild type p53/FLT3-ITD mutant at 1 uM after 24 hrs in presence of SAHA by annexin V-FITC/PI staining based flow cytometry; assay type: functional
In short: (§1)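 Cells treated 24 h, single agents or SAHA+PL at 1:1 (each drug at the stated concentration). Annexin V-FITC/PI kit staining, then flow cytometry, reported as % Annexin V+ cells. Three independent experiments in triplicate, with data from one representative experiment. DMSO <0.1% vehicle control.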

MV4-11 = experiment: Antiproliferative activity against human MV4-11 cells after 72 hrs in presence of SAHA by MTT assay; assay type: functional, cell-based; conditions: MV4-11, 72 h
Homo sapiens = organism: Homo sapiens; experiment: Effect on SAHA-induced HDAC inhibition in p53 null human U937 cells assessed as hyper acetylation of histone H4 at 1 uM after 4 hrs by Western blot analysis; assay type: cell-based
In short: (§2)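 U937 cells treated at 1 μM for 4 h. Whole-cell lysates run on SDS-PAGE, transferred to PVDF and immunoblotted for acetyl-histone H4, histone H4, acetyl-α-tubulin and β-actin.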

HL-60 = experiment: Antiproliferative activity against human HL60 cells after 72 hrs in presence of SAHA by MTT assay; assay type: functional, cell-based; conditions: HL-60, 72 h
In short: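 AML cell lines grown in RPMI 1640 with 10% FBS (20% for MOLM-13), 2 mM L-glutamine and penicillin/streptomycin at 37 °C, 5% CO2. Ara-C-resistant HL-60 and CMK sublines came from stepwise cytarabine selection and were kept in 600 nM or 300 nM cytarabine respectively. Cells were treated 72 h. MTT 0.05 mg/mL, 3 h at 37 °C, DMSO solubilization, absorbance at 570 nm. IC50 given ± SEM.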

U-937 [3] = experiment: Cytotoxicity against p53 null human U937 cells assessed as decrease in cell viability at 0.5 to 5 uM after 24 hrs in presence of SAHA by MTT assay; assay type: functional, cell-based
In short: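 MCF-10A (DMEM/F12, 5% horse serum, hydrocortisone, cholera toxin, insulin, EGF) and U937 (RPMI 1640, 10% FBS) were exposed to 0.5–5 μM, alone or PL+SAHA 1:1, for 24 h. MTT 0.05 mg/mL, 3 h at 37 °C, DMSO solubilization, A570. Viability given as mean ± SD of four to six independent experiments. DMSO <0.1% vehicle control.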

[4] = target: T1, Protein deacetylase HDAC6 (Homo sapiens) (UniProt Q9UBN7); experiment: Effect on SAHA-induced HDAC6 inhibition in p53 null human U937 cells assessed as hyper acetylation of alpha tubulin at 1 uM after 4 hrs by Western blot analysis; assay type: cell-based
T1 sequence (whole entry): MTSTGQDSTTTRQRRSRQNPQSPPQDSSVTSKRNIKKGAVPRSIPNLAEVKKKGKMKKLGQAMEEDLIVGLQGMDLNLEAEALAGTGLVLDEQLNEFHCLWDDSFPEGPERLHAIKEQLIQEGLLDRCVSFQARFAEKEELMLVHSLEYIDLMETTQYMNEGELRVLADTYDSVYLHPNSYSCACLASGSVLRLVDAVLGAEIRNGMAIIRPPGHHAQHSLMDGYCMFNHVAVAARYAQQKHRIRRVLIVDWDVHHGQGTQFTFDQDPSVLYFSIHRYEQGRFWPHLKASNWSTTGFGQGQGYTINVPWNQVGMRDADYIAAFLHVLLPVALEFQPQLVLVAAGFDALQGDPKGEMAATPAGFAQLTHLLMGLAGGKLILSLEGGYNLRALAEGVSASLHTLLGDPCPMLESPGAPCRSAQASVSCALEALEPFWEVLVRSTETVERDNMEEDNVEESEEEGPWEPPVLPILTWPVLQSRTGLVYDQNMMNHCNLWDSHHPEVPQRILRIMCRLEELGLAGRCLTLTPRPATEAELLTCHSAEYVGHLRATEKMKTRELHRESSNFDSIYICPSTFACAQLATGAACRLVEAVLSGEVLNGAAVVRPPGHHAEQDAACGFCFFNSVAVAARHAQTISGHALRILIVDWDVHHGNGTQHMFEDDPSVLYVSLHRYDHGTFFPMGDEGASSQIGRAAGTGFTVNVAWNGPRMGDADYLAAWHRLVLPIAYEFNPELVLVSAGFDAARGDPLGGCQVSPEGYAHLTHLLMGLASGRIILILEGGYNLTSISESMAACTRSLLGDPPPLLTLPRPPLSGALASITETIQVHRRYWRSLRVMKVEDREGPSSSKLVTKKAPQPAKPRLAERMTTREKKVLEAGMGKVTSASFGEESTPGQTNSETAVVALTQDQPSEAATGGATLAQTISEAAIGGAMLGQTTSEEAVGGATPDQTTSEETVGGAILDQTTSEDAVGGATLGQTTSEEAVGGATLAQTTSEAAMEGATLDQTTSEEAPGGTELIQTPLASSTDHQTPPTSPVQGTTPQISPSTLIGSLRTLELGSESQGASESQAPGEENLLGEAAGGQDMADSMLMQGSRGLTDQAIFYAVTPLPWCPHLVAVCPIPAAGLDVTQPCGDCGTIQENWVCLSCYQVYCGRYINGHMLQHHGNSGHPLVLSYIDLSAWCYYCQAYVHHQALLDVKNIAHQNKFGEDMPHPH
In short: as §2

U-937 [5] = experiment: Effect on SAHA-induced apoptosis in p53 null human U937 cells assessed as increase in Bim EL expression level by measuring ratio of Bim EL to beta-actin level at 2 uM after 24 hrs by Western blot analysis relative to control; assay type: functional
In short: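 U937 cells treated 24 h, alone or PL+SAHA. Whole-cell lysates (protease/phosphatase inhibitors) immunoblotted for γH2AX, CHK1, RAD51, Bim and XIAP. Band densitometry normalised to β-actin, then expressed as fold change relative to the untreated control.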

U-937 [6] = experiment: Induction of apoptosis in p53 null human U937 cells assessed as caspase 3 cleavage after 24 hrs by Western blot analysis; assay type: functional, cell-based
In short: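 U937 cells exposed for 24 h. Lysates with protease/phosphatase inhibitors were separated by SDS-PAGE, transferred to PVDF and probed for PARP and cleaved caspase-3, with β-actin as loading control.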

MOLM-13 [7] = experiment: Induction of apoptosis in human MOLM13 cells harboring wild type p53/FLT3-ITD mutant at 2 uM after 24 hrs by annexin V-FITC/PI staining based flow cytometry; assay type: functional
In short: as §1

MOLM-13 [8] = experiment: Induction of apoptosis in human MOLM13 cells harboring wild type p53/FLT3-ITD mutant at 1 uM after 24 hrs by annexin V-FITC/PI staining based flow cytometry; assay type: functional
In short: as §1

U-937 [9] = experiment: Induction of apoptosis in p53 null human U937 cells at 0.25 uM after 24 hrs by annexin V-FITC/PI staining based flow cytometry; assay type: functional
In short: as §1

U-937 [10] = experiment: Induction of apoptosis in p53 null human U937 cells at 1 uM after 24 hrs by annexin V-FITC/PI staining based flow cytometry; assay type: functional
In short: as §1

| IC50 (MV4-11) [nM] | IC50 (HL-60) [nM] | Activity [4] | SMILES | Ratio (U-937 [1]) | Activity (MOLM-13 [2]) [%] | Activity (Homo sapiens) | Activity (U-937 [3]) | Ratio (U-937 [5]) | Activity (U-937 [6]) | Activity (MOLM-13 [7]) [%] | Activity (MOLM-13 [8]) [%] | Activity (U-937 [9]) | Activity (U-937 [10]) [%] |
| --- | --- | --- | --- | --- | --- | --- | --- | --- | --- | --- | --- | --- | --- |
| 289 | 529 | inactive | COc1cc(/C=C/C(=O)N2CCC=CC2=O)cc(OC)c1OC [PIPLARTINE] | 1.4 | 8 | inactive | Active | 1.8 |  |  |  |  |  |
|  |  |  | COc1cc(/C=C/C(=O)N2CCC=CC2=O)cc(OC)c1OCCCCCCC(=O)NO |  |  |  |  |  | Dose-dependent effect | 65.9 | 24.6 | inactive | 13.7 |
